Only a selection was taken, and hits are over-represented in it overall.
E coli RNAP – Escherichia coli RNA polymerase inhibition; hit rate 0.2% among 62,000; P0A8V2; E. coli RNA polymerase, fluorescence transcription assay; inhibition, %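 (tested at 10 µM)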; in the data active means inhibition above about 20%;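 further: 0% = enzyme without compound and 100% = no enzyme blank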
tolC growth inh – E. coli tolC mutant growth inhibition | E. coli BW25113 tolC mutant growth, OD615 | growth inhibition, % at 10 µM (by protocol) | hit rate 2.2% among 65,000 | AID 573;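 active means growth inhibition at or above a cutoff equal to the mean over every tested compound plus 3 SD, cut at about 60% in these data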;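 further: growth measured after 20 h incubation at 37 °C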
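Doses: one dose of 10 µM final / Material: E. coli BW25113 ΔtolC::kan, tolC deletion mutant strain / Buffer or medium: LB with kanamycin 50 µg/mL / Evaluation: percent growth inhibition / Detection: optical density read at 615 nm / Incubation: 37 °C, 20 h exposure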
Ecoli WT expand – blocks growth of wild type E. coli BW25113; OD600 absorbance; AID 710; growth inhibition, % at 100 µM; hit rate 0.15% among 98,000;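 active means growth inhibition above about 50% at one test dose, limit read from the data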;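 further: growth measured after 20 h incubation at 37 °C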
MMP13 inh – inhibitors of human MMP13; inhibition, % at 4 µM; hit rate 0.07% among 65,000; P45452; MMP-13 fTHP FRET cleavage, Mca fluorescence;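 active means inhibition above the mean of compound-free control plate wells plus 3 SD, cut at about 14% in these data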;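 further: 0% = DMSO wells and 100% = wells with reference MMP-13 inhibitor after basal subtraction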
AP ELISA ortho – orthogonal test for alternative complement pathway inhibitors; Human serum alternative complement pathway, LPS-coated ELISA, C3 deposition; tested in compound mixtures; inhibition, % at 5 µM; hit rate 0.08% among 62,000; AID 1235;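 active means inhibition above 30% in each of the two pooled mixtures holding the compound, so the lower value exceeds 30%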;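 further: 0% = serum in Mg-EGTA without compound and 100% = EDTA serum blank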
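Assay system: human serum alternative complement pathway, C3 deposition on LPS-coated wells; Dosing: 5 µM per compound in ten-compound mixtures; Detection: Anti-C3 ELISA, OD 450 nm; Buffer or medium: Mg2+-EGTA GVB++ buffer containing human serum at 1:15 dilution; Timing: 1 h at 37 °C; Replication: two different pools per compound.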
HePTP inh – inhibitors of human HePTP phosphatase. P35236. recombinant HePTP phosphatase activity, OD absorbance. inhibition, % at 20 µM. hit rate 0.64% among 110,000. AID 521; in the data active means inhibition above about 50%;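 further: plate controls were vehicle for no effect and reference inhibitor for full effect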
Starred values were filed as active, the others as inactive; i = inactive; x = no result shown.

SMILES	E coli RNAP	tolC growth inh	Ecoli WT expand	MMP13 inh	AP ELISA ortho	HePTP inh
CN(Cc1ccccc1)S(=O)(=O)c1ccc(C(=O)Nc2nnc(C3CC3)o2)cc1	4	100*	-1	-1	21	10
O=c1c2c(nc3c(-c4cccc5ccccc45)c[nH]n13)CCC2	-1	65*	-2	-38	-6	-6
COc1ccccc1N1CCN(c2nc(C)nc3c2oc2ccccc23)CC1	10	97*	-3	-8	1	3
Cc1ccc2nsnc2c1NC(=O)COc1ccccc1[N+](=O)[O-]	x	x	x	x	x	-1
O=C(CN1C(=O)/C(=C/c2ccccc2)SC1=S)Nc1cccc(C(=O)O)c1	x	x	x	x	x	52*
C=C(C)COc1ccc(-c2nc(N)nc(C)c2Oc2ccccc2OC)c(O)c1	4	-19	-2	0	20	6
CCCCN(C)S(=O)(=O)c1ccc(C(=O)Nc2nnc(CSC)o2)cc1	6	98*	14	-1	-8	8
CCCCCCOc1ccc(C(CC(=O)O)C(N)=O)cc1 (stereo unspecified)	-5	-18	-9	26*	-1	9
O=C(NC1CCCCC1)c1sc(=S)n2c1[nH]c(=O)c1ccccc12	1	100*	-11	4	11	0
CCOC(=O)C1=C(C)Nc2ncnn2C1c1c[nH]c2ccccc12 (stereo unspecified)	7	-2	4	3	9	-7
CN(c1ccccc1C(=O)Nc1ccc(S(=O)(=O)N2CCCCC2)cc1)S(C)(=O)=O	1	100*	9	3	7	-3
CCOc1ccccc1NC(=O)c1c(N)sc2c1CCC2	x	x	x	x	x	-6
Cc1ccc(C(=O)NNC(=O)c2ccc(O)cc2O)cc1	x	x	x	x	x	1
COc1cc(-c2nnc(SCc3c(F)cccc3Cl)o2)cc(OC)c1OC	3	41	-13	0	7	10
O=C(O)CN1C(=O)/C(=N/N2C(=O)CSC2=S)c2ccccc21	x	x	x	x	x	63*
CN(Cc1ccccc1)S(=O)(=O)c1ccc(NS(C)(=O)=O)cc1	5	29	1	1	16	2
CC(Oc1ccccc1Br)C(=O)N1CCc2ccccc21 (stereo unspecified)	6	69*	6	0	23	-1
CCOc1ccc(C(=O)Nc2cccc(S(N)(=O)=O)c2)cc1Br	x	x	x	x	x	103*
C=C(C)COc1ccc(-c2[nH]ncc2Oc2cccc(OC)c2)c(O)c1	9	100*	13	-6	-6	3
CC(C)c1cc(Nc2nccs2)cc(C(C)C)c1O	x	x	x	x	x	84*
CC(C)COc1ccc2[nH]c3c(c2c1)CCC/C3=N\N	x	x	x	x	x	3
Cc1ccc(-c2nnc(SCC(=O)N3CC(C)CC(C)C3)o2)cc1C (stereo unspecified)	4	97*	-8	2	4	8
COc1ccc(NC(=O)/C(C#N)=C/c2cn(Cc3ccccc3C#N)c3ccccc23)cc1	x	x	x	x	x	-6
O=C(Nc1nc(-c2ccccn2)cs1)c1ccc(Cl)s1	0	100*	11	2	21	-5
O=C(CC1Nc2ccccc2NC1=O)Nc1cccc(C(=O)O)c1 (stereo unspecified)	x	x	x	x	x	52*
SMILES	E coli RNAP	tolC growth inh	Ecoli WT expand	MMP13 inh	AP ELISA ortho	HePTP inh
O=C(NCc1ccccc1)c1ccc(S(=O)(=O)N2CCCc3ccccc32)cc1	x	x	-17	x	x	x
CCOc1ccc(N2C(=O)/C(=C/c3ccc(C)o3)SC2=S)cc1	x	x	x	x	x	7
COc1ccc(C2c3c(-c4ccccc4O)n[nH]c3C(=O)N2CCc2ccc(OC)c(OC)c2)cc1 (stereo unspecified)	0	59	-11	-2	8	16
Cc1sc2ncn(-n3c(C)ccc3C)c(=O)c2c1C	4	11	1	4	-12	-5
CCOC(=O)N1CCN(C(=O)c2cn(CC)c3cc(N4CCN(C)CC4)c(F)cc3c2=O)CC1	4	16	100*	-66	8	9
CN(c1ccccc1C(=O)Nc1ccc(S(=O)(=O)N2CCCC2)cc1)S(C)(=O)=O	x	x	3	x	x	x
Cc1cccc(NC(=O)c2cc3ccccc3o2)c1	12	16	11	-15	-2	3
CCc1cccc(C)c1NC(=O)COc1cccc(Cl)c1	x	x	x	x	x	9
CCN(CC)c1ccc(N2C(=O)/C(=C/c3ccc(C(=O)OC)cc3)SC2=S)cc1	x	x	x	x	x	7
O=C(CN1C(=O)/C(=C/c2ccccc2)SC1=S)Nc1cccc(Br)c1	x	x	x	x	x	6
CCn1cc(C(=O)NCc2cccnc2)c(=O)c2cc(F)c(N3CCN(C(=O)c4ccco4)CC3)cc21	x	x	97*	x	x	x
COc1cc(-c2nnc(-c3ccco3)o2)ccc1OCc1ccccc1	4	96*	-12	-161	4	-2
COC(=O)CN(c1ccc(Cl)cc1C)S(=O)(=O)c1ccc(C)cc1	x	x	x	x	x	-3
C=C(Br)Cn1c(CC)nc2ccccc21	x	x	2	x	x	x
O=C(Nc1cccc(Cl)c1)Nc1nccs1	0	69*	77*	-1	22	5
CC(=O)Nc1nnc(-c2ccc3c(c2)CCCC3)o1	5	2	4	-9	25	6
CCc1ccccc1N(CC(=O)N1CCOCC1)S(C)(=O)=O	x	x	x	x	x	8
O=C(NCCc1ccccc1)c1nc2c(nnn2Cc2ccccc2Cl)c(=O)[nH]1	2	97*	-14	-2	-3	-2
CCn1cc(C(=O)O)c(=O)c2cc(OC)ccc21	x	97*	32	-3	14	8
CCOc1ccc(N2C(=O)/C(=C/c3ccc(I)o3)C(=O)NC2=S)cc1	x	x	x	x	x	103*
CN(Cc1ccccc1)c1ncnc2c1cnn2-c1ccccc1	4	92*	-15	1	13	1
Cc1ccc(Cn2c(=O)c3c(nc4n3CCCN4Cc3ccccc3)n(C)c2=O)cc1	13	-10	0	1	2	6
O=C(Nc1cccc(Cl)c1)N(CCN1CCOCC1)Cc1cccc(Cl)c1	3	100*	16	3	8	3
Cc1nc(N2CCC(C)CC2)c2oc3ccccc3c2n1	2	x	-2	-2	13	0
COc1cccc(-c2cc(C(=O)N3CC4(C)CC3CC(C)(C)C4)no2)c1 (stereo unspecified)	1	80*	-9	2	10	2
SMILES	E coli RNAP	tolC growth inh	Ecoli WT expand	MMP13 inh	AP ELISA ortho	HePTP inh
COc1ccc(C=C2NC(=S)N(c3ccccc3)C2=O)c(OC)c1	x	x	x	x	x	7
O=C(N/N=C\c1ccccc1Br)c1cnccn1	x	x	x	x	x	8
CCOc1ccc(C(=O)Nc2cc(-c3nc4ccc(C)cc4o3)ccc2Cl)cc1	x	x	x	x	x	8
O=C(c1ccccc1F)N1CCN(CCCc2ccccc2)CC1	x	x	x	x	x	10
Cc1ccc(C2/C(=C(\O)c3ccccc3)C(=O)C(=O)N2CCN(C)C)cc1 (stereo unspecified)	x	x	x	x	x	-3
CC1CN(S(=O)(=O)c2ccc(C(=O)Nc3nc(-c4ccc([N+](=O)[O-])cc4)cs3)cc2)CC(C)O1 (stereo unspecified)	x	x	x	x	x	10
Cc1nc2c(-c3ccccc3)cnn2c(C(C)(C)C)c1C	x	x	x	x	x	-10
CCOc1ccc2[nH]c3c(N4CCN(c5ccccn5)CC4)ncnc3c2c1	2	66*	-11	-58	-7	8
CN1C(=O)NC(=O)/C(=C/c2ccc(O)c([N+](=O)[O-])c2)C1=O	x	x	x	x	x	-10

High-throughput results from PubChem BioAssay.
